Results as given in ChEMBL document CHEMBL4346654 (Eur J Med Chem, 2019).
In brackets after ≈: the same amount, converted by molar mass.

Tests used:
Assay type in all cases: functional
Staphylococcus aureus [1] = assay: Antibacterial activity against MLS-resistant Staphylococcus aureus PU 32 expressing inducible ermA gene assessed as reduction in microbial growth by CLSI based two-fold broth dilution method
Streptococcus pneumoniae [2] = assay: Antibacterial activity against erythromycin-susceptible Streptococcus pneumoniae ATCC49619 assessed as reduction in microbial growth by CLSI based two-fold broth dilution method
Streptococcus pneumoniae [3] = assay: Bactericidal activity against erythromycin-susceptible Streptococcus pneumoniae ATCC49619 pretreated followed by subculture in absence of compound measured after 24 hrs
Procedure, shortened: (§1)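 Isolates were identified by 16S rDNA sequencing. MIC was determined by CLSI-recommended two-fold broth dilution. For MBC, samples from 1–8 fold MIC were transferred to culture medium and subcultured for 24 h without antibiotic.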

Haemophilus influenzae [4] = assay: Antibacterial activity against azithromycin-susceptible Haemophilus influenzae ATCC 49247 assessed as reduction in microbial growth by CLSI based two-fold broth dilution method
Streptococcus pneumoniae [5] = assay: Selectivity ratio of MBC to MIC for erythromycin-susceptible Streptococcus pneumoniae ATCC49619; procedure, shortened: as §1
Streptococcus pneumoniae [6] = assay: Antibacterial activity against Streptococcus pneumoniae 07P390 expressing constitutive ermB gene assessed as reduction in microbial growth by CLSI based two-fold broth dilution method
Streptococcus pneumoniae [7] = assay: Antibacterial activity against penicillin-susceptible Streptococcus pneumoniae PU 09 expressing mef gene assessed as reduction in microbial growth by CLSI based two-fold broth dilution method
Streptococcus pneumoniae [8] = assay: Bactericidal activity against penicillin-susceptible Streptococcus pneumoniae PU 09 expressing mef gene pretreated followed by subculture in absence of compound measured after 24 hrs; procedure, shortened: as §1
Streptococcus pneumoniae [9] = assay: Selectivity ratio of MBC to MIC for penicillin-susceptible Streptococcus pneumoniae PU 09 expressing mef gene; procedure, shortened: as §1
Haemophilus influenzae [10] = assay: Bactericidal activity against azithromycin-susceptible Haemophilus influenzae ATCC 49247 pretreated followed by subculture in absence of compound measured after 24 hrs; procedure, shortened: as §1
Haemophilus influenzae [11] = assay: Selectivity ratio of MBC to MIC for azithromycin-susceptible Haemophilus influenzae ATCC 49247; procedure, shortened: as §1
Streptococcus pyogenes [12] = assay: Antibacterial activity against MLS-resistant Streptococcus pyogenes 01-968 expressing inducible ermB gene assessed as reduction in microbial growth by CLSI based two-fold broth dilution method
Streptococcus pyogenes [13] = assay: Bactericidal activity against MLS-resistant Streptococcus pyogenes 01-968 expressing inducible ermB gene pretreated followed by subculture in absence of compound measured after 24 hrs
Procedure, shortened: (§2)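 MBC assay. Following MIC determination by CLSI standard two-fold broth dilution, samples at 1–8 fold MIC were transferred to fresh culture medium. They were subcultured for 24 h without antibiotic. Isolates were identified by 16S rDNA sequencing. S. aureus ATCC 29213 was used as a control strain.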

Streptococcus pyogenes [14] = assay: Selectivity ratio of MBC to MIC for MLS-resistant Streptococcus pyogenes 01-968 expressing inducible ermB gene
Procedure, shortened: (§3)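 MBC/MIC ratio. MIC was measured by CLSI standard two-fold broth dilution. MBC was measured by transferring samples at 1–8 fold MIC to culture medium and subculturing for 24 h without antibiotic. Isolates were identified by 16S rDNA sequencing.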

Staphylococcus aureus [15] = assay: Bactericidal activity against MLS/methicillin-resistant Staphylococcus aureus PU 32 expressing inducible ermA gene pretreated followed by subculture in absence of compound measured after 24 hrs; procedure, shortened: as §2
Staphylococcus aureus [16] = assay: Selectivity ratio of MBC to MIC for MLS/methicillin-resistant Staphylococcus aureus PU 32 expressing inducible ermA gene; procedure, shortened: as §3
Staphylococcus aureus [17] = assay: Antibacterial activity against MLS-resistant Staphylococcus aureus PU 20 expressing constitutive ermC gene assessed as reduction in microbial growth by CLSI based two-fold broth dilution method
Staphylococcus aureus [18] = assay: Bactericidal activity against MLS-resistant Staphylococcus aureus PU 20 expressing constitutive ermC gene pretreated followed by subculture in absence of compound measured after 24 hrs; procedure, shortened: as §2
Streptococcus pneumoniae [19] = assay: Bactericidal activity against Streptococcus pneumoniae 07P390 expressing constitutive ermB gene pretreated followed by subculture in absence of compound measured after 24 hrs; procedure, shortened: as §1

SMILES	MIC (Staphylococcus aureus [1]) [µg/mL]	MIC (Streptococcus pneumoniae [2]) [µg/mL]	MBC (Streptococcus pneumoniae [3]) [µg/mL]	MIC (Haemophilus influenzae [4]) [µg/mL]	Selectivity ratio (Streptococcus pneumoniae [5])	MIC (Streptococcus pneumoniae [6]) [µg/mL]	MIC (Streptococcus pneumoniae [7]) [µg/mL]	MBC (Streptococcus pneumoniae [8]) [µg/mL]	Selectivity ratio (Streptococcus pneumoniae [9])	MBC (Haemophilus influenzae [10]) [µg/mL]	Selectivity ratio (Haemophilus influenzae [11])	MIC (Streptococcus pyogenes [12]) [µg/mL]	MBC (Streptococcus pyogenes [13]) [µg/mL]	Selectivity ratio (Streptococcus pyogenes [14])	MBC (Staphylococcus aureus [15]) [µg/mL]	Selectivity ratio (Staphylococcus aureus [16])	MIC (Staphylococcus aureus [17]) [µg/mL]	MBC (Staphylococcus aureus [18]) [µg/mL]	MBC (Streptococcus pneumoniae [19]) [µg/mL]
CC[C@H]1OC(=O)[C@@](C)(F)C(=O)[C@H](C)[C@@H](O[C@@H]2O[C@H](C)C[C@H](N(C)C)[C@H]2O)[C@](C)(OC)C[C@@H](C)/C(=N\OC/C=C/c2cncc(N)c2)[C@H](C)[C@H]2OC(=O)O[C@@]21C	0.5	0.125	0.125 (≈ 0.16 µM)	8	1	> 32	1	1 (≈ 1.28 µM)	1	16 (≈ 20.5 µM)	2	0.031	> 0.25	>8	> 4	>8	256	> 256	–
CC[C@H]1OC(=O)[C@@](C)(F)C(=O)[C@H](C)[C@@H](O[C@@H]2O[C@H](C)C[C@H](N(C)C)[C@H]2O)[C@](C)(OC)C[C@@H](C)/C(=N\OC/C=C/c2ccc3ncc(C(=O)O)cc3c2)[C@H](C)[C@H]2OC(=O)O[C@@]21C	4	1	2 (≈ 2.33 µM)	32	2	32	16	32 (≈ 37.3 µM)	2	64 (≈ 74.6 µM)	2	0.062	> 0.5	>8	> 32	>8	> 256	–	> 32
CC[C@H]1OC(=O)[C@@](C)(F)C(=O)[C@H](C)[C@@H](O[C@@H]2O[C@H](C)C[C@H](N(C)C)[C@H]2O)[C@](C)(OC)C[C@@H](C)/C(=N\OCC#Cc2ccc(N)nc2)[C@H](C)[C@H]2OC(=O)O[C@@]21C	1	0.25	0.5 (≈ 0.644 µM)	16	2	> 32	2	2 (≈ 2.57 µM)	1	32 (≈ 41.2 µM)	2	0.125	> 1	>8	> 8	>8	256	> 256	–
CC[C@H]1OC(=O)[C@@](C)(F)C(=O)[C@H](C)[C@@H](O[C@@H]2O[C@H](C)C[C@H](N(C)C)[C@H]2O)[C@](C)(OC)C[C@@H](C)/C(=N\OC/C=C/c2cncc(O)c2)[C@H](C)[C@H]2OC(=O)O[C@@]21C	0.25	0.125	0.5 (≈ 0.641 µM)	16	4	32	2	4 (≈ 5.13 µM)	2	16 (≈ 20.5 µM)	1	0.062	> 0.5	>8	> 2	>8	256	> 256	> 32
CC[C@H]1OC(=O)[C@@](C)(F)C(=O)[C@H](C)[C@@H](O[C@@H]2O[C@H](C)C[C@H](N(C)C)[C@H]2O)[C@](C)(OC)C[C@@H](C)/C(=N\OCC#Cc2ccc([N+](=O)[O-])nc2)[C@H](C)[C@H]2OC(=O)O[C@@]21C	0.25	0.125	0.125 (≈ 0.155 µM)	16	1	> 32	1	4 (≈ 4.96 µM)	4	32 (≈ 39.7 µM)	2	0.016	0.062 (≈ 0.0768 µM)	4	2 (≈ 2.48 µM)	8	128	> 256	–
CC[C@H]1OC(=O)[C@@](C)(F)C(=O)[C@H](C)[C@@H](O[C@@H]2O[C@H](C)C[C@H](N(C)C)[C@H]2O)[C@](C)(OC)C[C@@H](C)/C(=N\OCC#Cc2cnc(N)c3ccccc23)[C@H](C)[C@H]2OC(=O)O[C@@]21C	8	2	4 (≈ 4.84 µM)	64	2	> 32	16	16 (≈ 19.3 µM)	1	64 (≈ 77.4 µM)	1	1	8 (≈ 9.67 µM)	8	32 (≈ 38.7 µM)	4	128	> 128	–
CC[C@H]1OC(=O)[C@@](C)(F)C(=O)[C@H](C)[C@@H](O[C@@H]2O[C@H](C)C[C@H](N(C)C)[C@H]2O)[C@](C)(OC)C[C@@H](C)/C(=N\OCC#Cc2cncc(C#N)c2)[C@H](C)[C@H]2OC(=O)O[C@@]21C	0.5	0.125	0.125 (≈ 0.159 µM)	8	1	> 32	1	2 (≈ 2.54 µM)	2	16 (≈ 20.3 µM)	2	0.25	> 2	>8	> 4	>8	128	> 256	–
CC[C@H]1OC(=O)[C@H](C)[C@@H](O[C@H]2C[C@@](C)(OC)[C@@H](O)[C@H](C)O2)[C@H](C)[C@@H](O[C@@H]2O[C@H](C)C[C@H](N(C)C)[C@H]2O)[C@](C)(OC)C[C@@H](C)C(=O)[C@H](C)[C@@H](O)[C@]1(C)O [CLARITHROMYCIN]	32	0.062	0.25 (≈ 0.334 µM)	4	4	> 32	4	32 (≈ 42.8 µM)	8	8 (≈ 10.7 µM)	2	8	> 64	>8	> 256	>8	> 256	–	–
